Assay results published in ChEMBL document CHEMBL4699574, “Discovery of Ketone-Based Covalent Inhibitors of Coronavirus 3CL Proteases for the Potential Therapeutic Treatment of COVID-19” (J Med Chem, 2020).

Legend:
[1] = Irreversible inhibition of SARS coronavirus Urbani 3CL protease (9985 to 10902) using TAMRA-SITSAVLQSGFRKMK(DABCYL)-OH as substrate measured for 10 mins by FRET assay
How it was run: (§1)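 SARS CoV-1 3CLpro FRET assay; each value calculated from at least eight data points, with at least two independent determinations.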

[2] = Reversible inhibition of SARS coronavirus Urbani 3CL protease(9985 to 10902) using TAMRA-SITSAVLQSGFRKMK(DABCYL)-OH as substrate measured for 10 mins by FRET assay; how it was run: as §1
SARS-CoV = experiment: Antiviral activity against SARS COV-1 infected in monkey vero 76 cells assessed as reduction in virus-induced cytopathic effect measured after 66 hrs by neutral red method or cell titer glo-based luminescence assay; assay type: functional, organism-based; settings: Severe acute respiratory syndrome-related coronavirus
SARS coronavirus Urbani = experiment: Irreversible inhibition of SARS coronavirus Urbani 3CL protease (9985 to 10902) assessed as first order inhibition rate constant (Kobs/I ratio) using TAMRA-SITSAVLQSGFRKMK(DABCYL)-OH as substrate measured for 10 mins by FRET assay
How it was run: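 SARS CoV-1 3CL protease activity was monitored by a FRET read-out. Irreversible, time-dependent inactivation was expressed as kobs/I. Each value was calculated from at least eight data points, with at least two independent determinations.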

Q: For `COc1cccc2[nH]c(C(=O)N[C@@H](CC(C)C)C(=O)N[C@@H](C[C@@H]3CCNC3=O)C(=O)COC(=O)c3ccc(C#N)cc3)cc12`, which IC50 [1] is on record?
A: Its IC50 is 53 nM.

Q: Which IC50 [2] does the source give for `COCC(=O)[C@H](C[C@@H]1CCNC1=O)NC(=O)[C@H](CC(C)C)NC(=O)c1cc2ccccc2[nH]1` here?
A: Its IC50 is 131 nM.

Q: What about the EC50 (SARS-CoV) of the same molecule?
A: The EC50 was 45000 nM.

Q: For `CC(C)C[C@H](NC(=O)c1nc2ccccc2[nH]1)C(=O)N[C@@H](C[C@@H]1CCNC1=O)C(=O)COC(=O)c1c(Cl)cccc1Cl`, which K (SARS coronavirus Urbani) is on record?
A: Its K is 30300 M⁻¹ s⁻¹.

Q: With `COc1cccc2[nH]c(C(=O)N[C@@H](CC(C)C)C(=O)N[C@@H](C[C@@H]3CCNC3=O)C(=O)CCl)cc12` as the molecule, how does the K (SARS coronavirus Urbani) read?
A: The K was 283000 M⁻¹ s⁻¹.

Q: Which IC50 [2] does the source give for `CC(C)(C)C[C@H](NC(=O)[C@H]1CCCO1)C(=O)N[C@@H](C[C@@H]1CCNC1=O)C(=O)CO` here?
A: The IC50 was 91 nM.

Q: And the EC50 (SARS-CoV)?
A: The EC50 was 33000 nM.

Q: Which K (SARS coronavirus Urbani) does the source give for `COc1cccc2[nH]c(C(=O)N[C@@H](CC(C)C)C(=O)N[C@@H](C[C@@H]3CCNC3=O)C(=O)COC(=O)c3ccc(C#N)cc3F)cc12` here?
A: Its K is 13300 M⁻¹ s⁻¹.

Q: For `CCOCC(=O)[C@H](C[C@@H]1CCNC1=O)NC(=O)[C@H](CC(C)(C)C)NC(=O)c1cc2ccccc2[nH]1`, which IC50 [2] is on record?
A: The IC50 was 112 nM.

Q: And the EC50 (SARS-CoV)?
A: Its EC50 is 20000 nM.

Q: Which IC50 [1] does the source give for `COc1cccc2[nH]c(C(=O)N[C@@H](CC(C)C)C(=O)N[C@@H](C[C@@H]3CCNC3=O)C(=O)COC(=O)C(C)(C)C)cc12` here?
A: Its IC50 is 230 nM.

Q: For `COc1cccc2[nH]c(C(=O)N[C@@H](CC(C)C)C(=O)N[C@@H](C[C@@H]3CCNC3=O)C(=O)COC(=O)c3ccccc3C#N)cc12`, which IC50 [1] is on record?
A: The IC50 was 17 nM.

Q: Which IC50 [1] does the source give for `COc1cccc2[nH]c(C(=O)N[C@@H](CC(C)C)C(=O)N[C@@H](C[C@@H]3CCNC3=O)C(=O)COC(=O)C3CC3)cc12` here?
A: Its IC50 is 182 nM.

Q: For `COc1ccc(C(=O)OCC(=O)[C@H](C[C@@H]2CCNC2=O)NC(=O)[C@H](CC(C)C)NC(=O)c2cc3c(OC)cccc3[nH]2)cc1`, which IC50 [1] is on record?
A: Its IC50 is 79 nM.

Q: For `COc1cccc2[nH]c(C(=O)N[C@@H](CC(C)C)C(=O)N[C@@H](C[C@@H]3CCNC3=O)C(=O)COC(=O)c3c(C)cccc3C)cc12`, which IC50 [1] is on record?
A: The IC50 was 74 nM.

Q: With `COCC(=O)[C@H](C[C@@H]1CCNC1=O)NC(=O)[C@H](CC(C)(C)C)NC(=O)c1cc2ccccc2[nH]1` as the molecule, how does the IC50 [2] read?
A: The IC50 was 105 nM.

Q: And the EC50 (SARS-CoV)?
A: The EC50 was 46000 nM.

Q: With `COc1cccc2[nH]c(C(=O)N[C@@H](CC(C)C)C(=O)N[C@@H](C[C@@H]3CCNC3=O)C(=O)COC(=O)c3ccc(C)cc3)cc12` as the molecule, how does the IC50 [1] read?
A: Its IC50 is 87 nM.

Q: Which IC50 [1] does the source give for `COc1cccc2[nH]c(C(=O)N[C@@H](CC(C)C)C(=O)N[C@@H](C[C@@H]3CCNC3=O)C(=O)COC(=O)c3ccc(Cl)cc3)cc12` here?
A: The IC50 was 97 nM.

Q: Which results are given for `CC(C)(C)C[C@H](NC(=O)c1cc2ccccc2[nH]1)C(=O)N[C@@H](C[C@@H]1CCNC1=O)C(=O)CO`?
A: IC50 [2]: 20 nM; EC50 (SARS-CoV): 17000 nM

Q: For `COc1cccc2[nH]c(C(=O)N[C@@H](CC(C)C)C(=O)N[C@@H](C[C@@H]3CCNC3=O)C(=O)COC(=O)c3ccc(F)cc3)cc12`, which IC50 [1] is on record?
A: The IC50 was 82 nM.

Q: Which IC50 [1] does the source give for `COc1cccc2[nH]c(C(=O)N[C@@H](CC(C)C)C(=O)N[C@@H](C[C@@H]3CCNC3=O)C(=O)COC(=O)c3ccccc3)cc12` here?
A: The IC50 was 86 nM.

Q: Which results are given for `CC(C)C[C@H](NC(=O)c1cc2ccccc2[nH]1)C(=O)N[C@@H](C[C@@H]1CCNC1=O)C(=O)CO`?
A: IC50 [2]: 38 nM; EC50 (SARS-CoV): 20000 nM

Q: For `COCC(=O)[C@H](C[C@@H]1CCNC1=O)NC(=O)[C@H](CC(C)C)NC(=O)c1cc2c(OC)cccc2[nH]1`, which IC50 [2] is on record?
A: Its IC50 is 53 nM.

Q: What about the EC50 (SARS-CoV) of the same molecule?
A: Its EC50 is 31000 nM.

Q: Which IC50 [1] does the source give for `COc1cccc2[nH]c(C(=O)N[C@@H](CC(C)C)C(=O)N[C@@H](C[C@@H]3CCNC3=O)C(=O)COC(C)=O)cc12` here?
A: Its IC50 is 220 nM.

Q: For `COc1cccc(OC)c1C(=O)OCC(=O)[C@H](C[C@@H]1CCNC1=O)NC(=O)[C@H](CC(C)C)NC(=O)c1cc2c(OC)cccc2[nH]1`, which IC50 [1] is on record?
A: Its IC50 is 205 nM.

Q: With `CC(=O)N[C@@H](CC(C)C)C(=O)N[C@@H](C[C@@H]1CCNC1=O)C(=O)COC(=O)c1c(Cl)cccc1Cl` as the molecule, how does the IC50 [1] read?
A: The IC50 was 1030 nM.

Q: What does the source list for `COCC(=O)[C@H](C[C@@H]1CCNC1=O)NC(=O)[C@H](CC(C)(C)C)NC(=O)[C@H]1CCCO1`?
A: IC50 [2]: 1080 nM; EC50 (SARS-CoV): > 100000 nM

Q: What does the source list for `COCC(=O)[C@H](C[C@@H]1CCNC1=O)NC(=O)[C@H](CC(C)(C)C)NC(=O)c1cc2c(OC)cccc2[nH]1`?
A: IC50 [2]: 35 nM; EC50 (SARS-CoV): 32000 nM
